This passage reports Activity, Effective molarity and NE results from ChEMBL document CHEMBL1132931, “Screening of new antioxidant molecules using flow cytometry” (2000).

Active and inactive are the calls of the source. No cut-off for these calls is given here.

Test [1] can be described thus: Glutathione peroxidase-like activity at 10x(E -2) M concentration as NADP+/L/min. In kind it is functional.
A short description of test [2]: Glutathione peroxidase-like activity in relation to Ebselen glutathione peroxidase-like activity. In kind it is functional. The arrangement: concentration or dose not given beside the values.
Test [3] can be described thus: Glutathione peroxidase-like activity at 10x(E -3) M concentration as NADP+/L/min. In kind it is functional.
For test [4], the species on record is Mus musculus. The experiment in a line: Glutathione peroxidase-like activity at 10x(E -4) M concentration measured as NADP+/L/min. Type of test: functional.
The test system of test [5] is Murine-murine hybridoma (mark 3). As to the kind of experiment: (§1) Antioxidative property against stable murine-murine hybridoma (Mark 3) cell line. Type of test: functional.
Test [6] is described as follows: Glutathione peroxidase-like activity in relative to Ebselen glutathione peroxidase-like activity. Further details: concentration or dose not given beside the values. Type of test: functional. The gist of the method:
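Glutathione peroxidase-like activity by the Paglia and Valentine method. Compound solution (100 µL) was added to phosphate buffer, pH 7, with H2O2 and GSH (1.5 × 10-1 M stock in 0.01 M HCl). NADP+ formation was read at 340 nm and expressed as µmol NADP+/L/min. Blanks checked direct NADPH oxidation by compounds. Ebselen was run as the reference.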

The species entered for test [7] is Mus musculus. Described as §1. Type of test: functional.
The species named for test [8] is Mus musculus. The experiment in a line: Antioxidative property against stable murine-murine hybridoma (Mark 3) cell line; fluorescence at 488 nm. In kind it is functional, organism-based.
Test [9] in a line: Glutathione peroxidase-like activity at 10x(E -4) M concentration as NADP+/L/min; traces. In kind it is functional.
For test [10], the species on record is Mus musculus. The experiment in a line: Antioxidative property against stable murine-murine hybridoma (Mark 3) cell line; no effect. Type of test: functional, organism-based.
Test [11] can be described thus: Glutathione peroxidase-like activity at 10x(E -2) M concentration. In kind it is functional.

Turning to `COc1ccc2[nH]c3c(ccc4ccsc43)c2c1`, the Activity in test [1] amounted to 60 µM; in test [2] it was 6%; in [3] it was 22 µM; in test [4], 4 µM/min.

In the case of `Cc1nc2ccc3[nH]c4ccccc4c3c2s1`, the Activity was 93 µM in [1], 9% in [2], 29 µM in test [3] and 20 µM/min in test [4].

With VITAMIN E, the Activity in test [1] is 20 µM; in test [2], 2%; in test [3], 33 µM; in test [4], 15 µM. Also, in test [5], the Effective molarity is 1e-10 M l-1.

For the molecule `CS(=O)(=O)n1c2c(c3ccccc31)-c1nn[se]c1CC2`, the Activity came to 140 µM in test [1], 33 µM in test [3], 13% in test [6] and 31 µM/min in [4]. Further, the Effective molarity in test [5] was 0 M l-1.

Take `Cn1cnc2c3[nH]c4ccccc4c3ccc21`: the Activity in [1] came out at 42 µM; in test [2], 4%; in test [3], 20 µM; in test [4] it was 29 µM/min. Besides, the Effective molarity in test [5] is given as 1e-05 M l-1.

With `c1ccc2c(c1)[nH]c1c2ccc2ccsc21`, the Activity in test [1] worked out at 25 µM; in test [3], 20 µM; in [6], 2%; in [4], 27 µM/min. In [5], this molecule returned an Effective molarity of 1e-05 M l-1.

For `CCOC(=O)c1sc(SC)c2c1ccc1c3cc(OC)ccc3[nH]c12`, the Activity in test [1] was 151 µM; in [2] it was 14%; in [3], 9 µM; in test [4], 26 µM/min.

For `COc1ccc2[nH]c3c(c2c1)-c1cccc(OC)c1C3=O`, the Activity was found to be 58 µM in test [1], 6% in [2], 26 µM in [3] and 11 µM/min in [4]. In test [5], the Effective molarity worked out at 1e-05 M l-1.

For the molecule `CCOC(=O)c1c2[nH]c3ccc(OC)cc3c2cc2nc(C)sc12`, the Activity was determined as 215 µM in [1], 21% in test [2], 58 µM in [3] and 40 µM/min in test [4]. The same molecule had an Effective molarity in [5] of 1e-05 M l-1.

On to `COc1cccc2c1C(=O)c1[nH]c3ccccc3c1-2`, for which the Activity amounted to 369 µM in test [1], 35% in [2], 29 µM in test [3] and 20 µM/min in [4]. The Effective molarity in test [7] was found to be 1e-06 M l-1.

As to `COc1ccc2[nH]c3c4ccsc4ccc3c2c1`, the Activity was determined as 47 µM in [1], 4% in [2], 20 µM in test [3] and 13 µM/min in test [4]. In addition, the Effective molarity in test [5] stood at 1e-06 M l-1.

Consider `O=c1c2ccccc2[se]n1-c1ccccc1` [EBSELEN], for which the Activity worked out at 1050 µM in [1], 111 µM in [3] and 100% in test [6]. The Effective molarity in test [5] was determined as 1e-05 M l-1.

As to `CCOC(=O)c1c2[nH]c3ccccc3c2cc2nc(C)sc12`, the Activity was 506 µM in test [1], 48% in [2], 46 µM in test [3] and 33 µM/min in test [4]. Further, in test [5], the Effective molarity worked out at 1e-05 M l-1.

`CCOC(=O)c1cc2ccc3c(c4ccccc4n3C)c2o1`: the Activity came out at 53 µM in [1], 5% in test [2], 15 µM in test [3] and 33 µM/min in test [4]. The molecule also registered an Effective molarity in test [5] of 0.0001 M l-1.

As to `CS(=O)(=O)n1c2ccccc2c2c3nn[se]c3ccc21`, the Activity in test [1] was determined as 46 µM; in [3] it was 33 µM; in test [6], 4%; in test [4], 29 µM/min. This molecule showed an Effective molarity in test [5] of 0.0001 M l-1.

With `c1ccc2c3c([nH]c2c1)-c1ccsc1SC3`, the Activity in [1] was found to be 75 µM; in [3], 71 µM; in test [6], 7%; in test [4], 44 µM/min. The Effective molarity in test [5] was 1e-05 M l-1.

For the molecule `c1ccc2c(c1)[nH]c1c3ccsc3ccc21`, the Activity in test [1] amounted to 60 µM; in [3], 25 µM; in test [6], 6%; in test [4], 26 µM/min. This molecule yielded an Effective molarity in test [5] of 1e-05 M l-1.

`COC(=O)c1cc2ccc3c(c4ccccc4n3C)c2[se]1`: the Activity came out at 104 µM in [1], 31 µM in [3], 10% in test [6] and 29 µM/min in test [4]. The Effective molarity in test [5] is 1e-05 M l-1.

Take `CCOC(=O)c1sc(SC)c2c1ccc1c3ccccc3[nH]c12`: the Activity was 133 µM in [1], 13% in test [2], 38 µM in [3] and “traces” in test [9]. The Effective molarity entry in test [8] is given as “fluorescence at 488 nm”.

Turning to `c1ccc2c(c1)[nH]c1c2ccc2[se]nnc21`, the Activity amounted to 51 µM in test [1], 31 µM in test [3], 5% in [6] and 20 µM/min in [4]. Besides, in test [10], the NE result was “inactive”.

As for `CCOC(=O)c1cc2ccc3c(c4ccccc4n3C)c2s1`, in test [5], the Effective molarity is listed as 0.0001 M l-1. The molecule also displayed an Activity in test [2] of 11%.

As to `CS(=O)(=O)n1c2c(c3ccccc31)CCc1[se]nnc1-2`, the Activity in [1] was determined as 246 µM; in [3], 31 µM; in [6], 23%; in test [4] it was 18 µM/min. In addition, in test [5], the Effective molarity came to 0.0001 M l-1.

On to `COc1ccc2[nH]c3ccc4nc(C)sc4c3c2c1`, for which the Activity worked out at 6% in test [2], 35 µM in test [3], 64 µM in [11] and 33 µM/min in test [4].
